Measurements gathered from unrelated publications.
Lines come from different studies, so protocols differ.
NTRK3: NT-3 growth factor receptor (NTRK3, Homo sapiens, UniProt Q16288)

Structure (SMILES) | target | read-out | mode | technique | cells | concentration | inhibition
O=C(Nc1ccc(C(F)(F)F)cc1)Nc1cccc(C(=O)Nc2ccc3[nH]ncc3c2)c1 | NTRK3 | enzyme activity | inhibitor | FRET |  | 1 µM | 13.5%
CN(C)C1CCN(CC#Cc2nn(C3CCCC3)c3nc(NCc4ccccc4)ncc23)C1 (stereo not shown) | Cyclin-dependent kinase 9, with cyclin T1 (CDK9, Homo sapiens, UniProt P50750) | enzyme activity | inhibitor | FRET |  | 0.1 µM | 5%
O=C(O)CC[C@@H](O)C(=O)O | Methylcytosine dioxygenase TET2 (Mus musculus, UniProt Q4JK59) | enzyme activity | inhibitor |  |  | 50 mM | 83%
OCc1cc(C(O)CNCCCCCCOCCCCc2ccccc2)ccc1O (stereo not shown) | C-X-C chemokine receptor type 4 (CXCR4, Homo sapiens, UniProt P61073) | calcium signal | antagonist |  | U87.CD4.CXCR4 | 4 µM | 11%
O=C(Nc1ccc(OC(F)(F)F)cc1)Nc1cccc(C(=O)Nc2ccc3[nH]ncc3c2)c1 | NTRK3 | enzyme activity | inhibitor | FRET |  | 1 µM | 17.3%
CCN1CCN(Cc2ccc(NC(=O)c3ccc(C)c(Oc4ccnc5[nH]ccc45)c3)cc2C(F)(F)F)CC1 | Mitogen-activated protein kinase 3 (MAPK3, Homo sapiens, UniProt P27361) | target engagement in cells | inhibitor | chemoproteomics | A-375 | 0.5 µM | -44.6%
CC(=O)c1nn(CC(=O)N2C[C@H](F)C[C@H]2C(=O)Nc2cccc(Br)n2)c2ccc(-c3cnc(C)nc3)cc12 | Dipeptidyl peptidase 4 (DPP4, Homo sapiens, UniProt P27487) | enzyme activity | inhibitor |  |  | 10 µM | -1%
CC1=C(/C=C/C(C)=C/C=C/C(C)=C/C(=O)O)C(C)(C)CCC1 | Prothrombin (Rattus norvegicus, UniProt P18292) | enzyme activity | inhibitor |  |  | 200 µg/mL | 92%
COC(=O)c1c(O)ccc(O)c1C(=O)c1c(O)cc2c(c1O)[C@@H]1C=C[C@@]3(C2)[C@@H](OC(C)=O)c2cc(C)cc(O)c2C(=O)C3(O)C1=O (stereo partly shown) | PSMB6/PSMB5/PSMB7 (Homo sapiens, UniProt P28072+P28074+Q99436) | enzyme activity in cells | inhibitor |  | MCF7 | 20 µg/mL | 67%
C[C@H]1C[C@@H](N2C(=N)N[C@](C)(c3cccc(Nc4ccc(C5CC5)nc4)c3Cl)CC2=O)CCO1 | Cathepsin E (CTSE, Homo sapiens, UniProt P14091) | enzyme activity | inhibitor |  |  | 10 µM | 86%
CNC(=O)c1cc(Oc2ccc(NC(=O)Nc3ccc(Cl)c(C(F)(F)F)c3)cc2)ccn1 | Dual specificity mitogen-activated protein kinase kinase 7 (MAP2K7, Homo sapiens, UniProt O14733) | enzyme activity | inhibitor |  |  | 0.3 µM | 9%
COc1ccc(C(N)=O)cc1NC(=O)c1cccc(-c2cnc3[nH]c(=O)n(C)c3c2)c1 | Poly [ADP-ribose] polymerase tankyrase-1 (TNKS, Homo sapiens, UniProt O95271) | enzyme activity | inhibitor |  |  | 0.1 µM | 0%
CCN(c1cc(C#CCN2CCOCC2)cc(C(=O)NCc2c(C)cc(C)[nH]c2=O)c1C)[C@H]1CC[C@H](N(C)CCOC)CC1 | Histone-lysine N-methyltransferase SMYD3 (SMYD3, Homo sapiens, UniProt Q9H7B4) | enzyme activity | inhibitor |  |  | 1 µM | 13%
